Assay results from ChEMBL document CHEMBL4513216, “Probing the Open Global Health Chemical Diversity Library for Multistage-Active Starting Points for Next-Generation Antimalarials” (ACS Infect Dis, 2020).

Assay: Toxicity liver stage against HepG2, at 10uM
Assay type: cell-based
Set-up: test concentration 10 uM, cell line HepG2-A16-CD81EGFP
Settings: human, HepG2-A16-CD81EGFP cells; read-out: INHIBITION
In short: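 Uninfected HepG2-A16-CD81EGFP cells, 3 × 10^3 per well, 1536-well, plated on prespotted compound at 10 μM final, parasite-free screening media added to match infected plates; puromycin 10 μM positive, DMSO 0.5% negative; run in parallel with 48 h PbLuc assay at 37 °C, 5% CO2; viability by CellTiter-Glo luminescence, normalized to controls.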

| SMILES | cytotoxicity at 10 µM |
| --- | --- |
| CS(=O)(=O)C1=C(O)C(=O)N(c2ccccc2)C1c1ccccc1 (configuration not stated) | -1.06% |
| COc1cccc(NC(=O)C2CC(=O)n3cnnc3S2)c1 (configuration not stated) | 2.27% |
| COc1cccc2c1ccn2CCNC(C)=O | 1.89% |
| COc1ccc2c(c1)c(C(=O)Nc1n[nH]c(C(C)C)n1)cn2C(C)C | -26.8% |
| Cn1c(C(F)(F)F)nn(CCNC(=O)Nc2ccccc2Cl)c1=O | 13.4% |
| Cc1ncn(CCNC(=O)Nc2ccc(F)c(Cl)c2)c(=O)c1C | -2.93% |
| Cc1nsc(C(=O)NCCc2ccc(Cl)cc2)n1 | 2.09% |
| O=C(Cc1ccsc1)N1CCC2(CCCN(CC3CCOCC3)C2)C1 (configuration not stated) | -135% |
| CCOCC1CN(C(=O)c2ccoc2)Cc2nn(C)cc21 (configuration not stated) | 0.254% |
| COCC(=O)N1CCC2(CCN(c3cnn(C)c3)C2=O)C1 (configuration not stated) | 0.486% |
| CCN1CC2(CC1=O)CN(C(=O)c1ccoc1)CCN(C(=O)N(C)C)C2 (configuration not stated) | 4.26% |
| O=C(c1ccccc1)N1CC(C(=O)N2CCOCC2)C2(CCOCC2)C1 (configuration not stated) | 3.07% |
| Cn1ncc2c1C(COCC1CC1)CN(C(=O)Cc1ccsc1)C2 (configuration not stated) | 10.1% |
| CC(C)CCNC(=O)C1CCN(c2ccc3nnc(C(C)C)n3n2)CC1 | 1.68% |
| COc1cccc2c3c(c(=O)[nH]c12)CCO3 | 5.57% |
| CN(C)C(=O)c1nc2c(s1)CCN(C(=O)c1ccc(Cl)cc1)CC2 | -14.2% |
| CC(C)(C)NC(=O)c1ccn(COc2c(Cl)cccc2Cl)n1 | 3.02% |
| Fc1ccccc1NCc1nc2n(n1)CCCCC2 | 2.02% |
| COc1cc(C(F)(F)F)sc1C(=O)O | -3.29% |
| CCn1nc(CNC(C)(C)CO)c(-c2ccccc2)n1 | 8.96% |
| Cc1nc(N2CCOCC2)ncc1-c1cc(O)nc(N2CCCCC2)n1 | 6.2% |
| Cc1cnc2[nH]c(C(F)(F)F)c(CN3CCSCC3)c2c1 | 13.3% |
| Cc1cc(C)nc(C2CCCN2C(=O)c2cnccn2)n1 (configuration not stated) | 3.74% |

| SMILES | cytotoxicity at 10 µM |
| --- | --- |
| CNc1nccnc1C1CN(Cc2ccc3[nH]ccc3c2)CCO1 (configuration not stated) | -2.52% |
| CCc1nccn1-c1cccc(C2CCN(C(=O)COC)CC2)n1 | -14.9% |
| CS(=O)(=O)N1CCCC1Cn1cccn1 (configuration not stated) | -10.2% |
| O=C(O)c1ccccc1CN1CCOC(CCc2ccncn2)C1 (configuration not stated) | -20.6% |
| Cc1nn(C)cc1CN1CCC(C2Nc3ccccc3S(=O)(=O)N2)CC1 (configuration not stated) | -2.19% |
| CN(C)CCOc1ccccc1N1CCN(C(=O)C(C)(C)C#N)CC1 | 11.4% |
| Cn1ccnc1C(O)(CCNCc1ccco1)C(F)(F)F (configuration not stated) | 1.66% |
| CSCC(C)C(=O)NCc1c(C)nc2cc(=O)[nH]n2c1C (configuration not stated) | -16.3% |
| CNS(=O)(=O)CC1CCCN1c1ccc(Br)cn1 (configuration not stated) | 3.1% |
| CCN(CC)C(CNC(=O)c1cccnc1-n1cncn1)c1ccsc1 (configuration not stated) | -146% |
| NS(=O)(=O)CCNC(=O)c1ccc(OCc2ccccc2)nc1 | 6.85% |
| O=C(Cc1ccon1)N1CCN(c2ccncc2Cl)CC1 | -2.47% |
| CN1N=C(C(=O)N2CCCN(c3ncccc3C#N)CC2)CCC1=O | -1.8% |
| CN(Cc1cnn(C)c1)S(=O)(=O)N1CCCCC1 | -3.38% |
| Cc1cc(C)n(CC2CCCCN2CC(=O)Nc2c(C)n[nH]c2C)n1 (configuration not stated) | -1.92% |
| NC(=O)CSc1ccccc1NC(=O)C1CCCCC1 | -127% |
| N#CCCCOc1cccnc1NC(=O)CC1CCCCC1 | 21.9% |
| CNC(=O)N1CCCCC1c1nnc2n1CCCC2 (configuration not stated) | -6.1% |
| COc1ccc(OC)c(-n2nnnc2SCC2CCCCO2)c1 (configuration not stated) | 11.7% |
| O=C(NC1CCCN(c2ccccc2Cl)C1)c1c[nH]nn1 (configuration not stated) | -1.58% |
| CS(=O)(=O)NC1CCCN(C(=O)Nc2ccccc2Cn2cccn2)C1 (configuration not stated) | 3.81% |
| CCNc1nc(C)c(C(=O)N(C)Cc2nc(CC)no2)s1 | -6.02% |
| CCn1cc(S(=O)(=O)N2CCCC2c2ccc(C)o2)cn1 (configuration not stated) | 20.9% |

| SMILES | cytotoxicity at 10 µM |
| --- | --- |
| Cc1ccc(C2CSCCN2C(=O)c2cccs2)o1 (configuration not stated) | 3.82% |
| Cc1cc(F)ccc1S(=O)(=O)N1CCN(C)c2ccncc21 | 8.29% |
| N#Cc1ccc(-c2nnc(CSCCN3CCOCC3)o2)cc1 | -5.08% |
| Cc1nn(C)c(C)c1C1CCCN1C(=O)Cc1cn2ccsc2n1 (configuration not stated) | -45.2% |
| CC(C)C(C)(C#N)NC(=O)Cn1cc(I)cn1 (configuration not stated) | 18.1% |
| CN(C)CCN(Cc1ccco1)C(=O)Cc1cn2ccsc2n1 | 5.92% |
| c1coc(CN2C[C@H](OCC3CCOCC3)[C@H]3COC[C@H]32)c1 | 0.127% |
| CS(=O)(=O)N[C@@H]1CCO[C@]2(CCN(C(=O)C3=CCCC3)C2)C1 | 0.693% |
| CNc1nc(C(=O)N2CCC3(CCCN(CC4CC4)C3=O)C2)cs1 (configuration not stated) | 5.33% |
| CSCc1noc(C2CCC(=O)N(CCc3ccccc3)C2)n1 (configuration not stated) | -6.72% |
| Cc1ccc(NC2(C(=O)NC(C)c3ncn[nH]3)CCCC2)cc1 (configuration not stated) | 0.317% |
| COc1ccc(F)c(-c2ncccc2NC(=O)C(C)C)c1 | 5.69% |
| CN(CCCOc1ccccc1Cl)C(=O)CN1CCCCCC1=O | -9.63% |
| CC(C)c1nc(N2CCC(N3CCSCC3)CC2)c2cnn(C)c2n1 | -136% |
| O=C(NCCCn1ccnn1)C1CCCN(C2CCCC2)C1 (configuration not stated) | -6.03% |
| COc1ccc(C(=O)O)cc1-c1cccc2c1CCNC2 | 0.979% |
| NCCc1n[nH]c(=O)n1-c1cccc(Cl)c1Cl | -2.38% |
| Cc1ncc(C(=O)N2CCC(N3CCc4ccccc4C3)CC2)c(O)n1 | -0.745% |
| CN(Cc1cccc(-n2cccn2)c1)C(=O)c1ccnc(N)c1 | -0.491% |
| Cc1c(-c2nc3cc(S(=O)(=O)N4CCCC4)ccc3n2C)cnn1C | 2.2% |
| CCn1nc(C)cc1S(=O)(=O)N1CCC2(CC(=O)NC2=O)C1 (configuration not stated) | 0.0942% |
| CN(c1ncccc1CNCc1ncc[nH]1)C1CCCCC1 | -7.28% |
| CCN1CCC(CC(=O)N2CCN(c3ccccc3OC)CC2C)CC1 (configuration not stated) | -4.9% |

| SMILES | cytotoxicity at 10 µM |
| --- | --- |
| CCOc1ccccc1C(C(=O)O)N(C)Cc1nc(C)c[nH]1 (configuration not stated) | -5.18% |
| Cc1nccn1CCCC(=O)N1CCN(c2cccnc2)CC1 | -4.98% |
| COCCNS(=O)(=O)c1cccc2c1CN(C(=O)c1ccccc1)CC2 | 5.54% |
| COCCC1(CO)CCCN(Cc2ccc(F)c(C)c2)C1 (configuration not stated) | -1.31% |
| Cc1cccc(CN2C[C@H]3OC(=O)N(CCCN4CCOCC4)[C@H]3C2)n1 | -6.85% |
| CN1CCCC(c2n[nH]c3ncccc23)C1 (configuration not stated) | -3.35% |
| CCc1nnc2n1CCN(C(=O)c1cc3c(F)cccc3[nH]1)C2 | 6.41% |
| CCn1cnnc1C1CCN(C(=O)c2ccccc2F)CC1 | -5.13% |
| Cc1nccn1-c1cc(CNC(=O)C2CCCO2)ccn1 (configuration not stated) | -7.81% |
| CCCc1n[nH]c(C2CN(C(=O)c3n[nH]c4ccccc34)CCO2)n1 (configuration not stated) | -1.39% |
| COc1c(CNCCC(=O)NC2CCCC2)c(C(C)C)nn1C | -4.41% |
| CCOc1ccc(CN(CC)C(=O)c2ccc(C)[nH]c2=O)cc1OC | -6.83% |
| Cc1cc(C)n(CC2CCCN2C(=O)c2c[nH]c(=O)c(Cl)c2)n1 (configuration not stated) | 1.53% |
| Cc1cc(NC(=O)CNC2CCCN(c3cccnn3)C2)on1 (configuration not stated) | 5.98% |
| Cc1ccc(N2CCCC(NCC(=O)Nc3cc(C)nn3C)C2)nn1 (configuration not stated) | -1.18% |
| O=C(c1cnc(-c2ncccn2)s1)N1CCCC(n2cccn2)C1 (configuration not stated) | -2.85% |
| COc1ccc(NC(=O)CCc2c(C)nc3cc(O)nn3c2C)cn1 | -9.21% |
| CN(Cc1ccco1)C(=O)CN1CCCC(Cn2cncn2)C1 (configuration not stated) | -4% |
| CCCc1n[nH]c(C2CN(C(=O)C3=COCCC3)CCO2)n1 (configuration not stated) | -5.04% |
| CC(C)c1noc(C(C)N2CCN(CCN3CCCC3=O)CC2)n1 (configuration not stated) | -10.6% |
| Cc1ccc(NC2CCN(C(=O)c3c(C)noc3C)CC2)nn1 | -4.35% |
| Cc1ccc(C(=O)N2CCCS2(=O)=O)cc1Cl | 2.29% |
| O=C(CCNc1ncccn1)N1CCCC(n2ccnc2)C1 (configuration not stated) | 0.289% |

| SMILES | cytotoxicity at 10 µM |
| --- | --- |
| Cc1cc(C)n(C2CN(CC(=O)NC3CCOCC3)C2)n1 | -3.92% |
| CCOCCC(=O)N1CCCN(Cc2csc(CC)n2)CC1 | 3.9% |
| Cc1cnn(CCNCc2nnc(C3CC3)o2)c1 | -7.89% |
| CC(C)COC(=O)N1CCC2(CCNC2)C1 (configuration not stated) | -10.1% |
| c1ccc(CN2CCc3ncnc(C4CC4)c3CC2)nc1 | -138% |
| c1cc(CNCC2OCCc3cn(CC4CC4)nc32)cs1 (configuration not stated) | 2.61% |
| O=C(NC1COC2(CCN(Cc3cccs3)CC2)C1)c1ccccn1 (configuration not stated) | -2.19% |
| CCOc1cc(CN(C)CC(=O)O)ccc1OC(F)F | 7.99% |
| CNC(=O)c1cc2c(nc1NCC(C)C)CCN(CCOC)CC2 | -147% |
| COc1nn(C)c2c1CCCN(C(=O)c1ccc3c(c1)OCO3)C2 | 13.1% |
| CCN1CC2(CC1=O)CN(Cc1cnn(C)c1)CCN(C(=O)N(C)C)C2 (configuration not stated) | -1.9% |
| CCc1ccc(CN2C[C@@H](C)C3(CCN(CC(=O)N(C)C)C3=O)C2)o1 (some centres not stated) | 1.11% |
| COc1ccc(CN2CCc3[nH]nc(C(=O)N(C)C)c3C2)cc1 | 5.18% |
| CCN1CC2(CC1=O)CN(Cc1ccsc1)CCN(C(=O)C(C)C)C2 (configuration not stated) | 5.08% |
| Cc1cccc(CN2C[C@@H]3COC[C@]3(CNC(=O)N3CCCC3)C2)n1 | 1.05% |
| O=C(c1ccc[nH]1)N1C[C@@H]2CC[C@H]1CN(C1Cc3ccccc3C1)C2 | -1.85% |
| COCCN1C[C@@H]2CC[C@H]1CN(CC(=O)Nc1ccn(C)n1)C2 | -8.39% |
| CCCS(=O)(=O)N1C[C@@H]2C[C@H](C(=O)N3CCN(C)CC3)[C@H](C1)O2 | 1.47% |
| CSc1ccccc1C(=O)N1C[C@@H]2CC[C@H]1CN(C(=O)N(C)C)C2 | -3.99% |
| Cn1cnc(S(=O)(=O)N2C[C@H]3CC[C@@H](C2)N(Cc2ccccn2)C3)c1 | 7.27% |
